Key:
SK-MEL-28 = experiment: Antiproliferative activity against human SK-MEL-28 cells assessed as cell growth at 0.000001 M incubated for 48 hrs by SRB assay relative to control; assay type: functional; details: read-out: Activity
SK-MEL-5 = experiment: Growth inhibition against human SK-MEL-5 cells assessed as total growth inhibitory concentration incubated for 48 hrs by sulforhodamine B assay; assay type: functional
HCC 2998 = experiment: Antiproliferative activity against human HCC 2998 cells assessed as cell growth at 0.000001 M incubated for 48 hrs by SRB assay relative to control; assay type: functional; details: read-out: Activity
Method in brief: (§1)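 NCI-60 five-dose screen (10^-4 to 10^-8 M). Cells grown in RPMI 1640 with 5% FBS and 2 mM L-glutamine, plated at 5,000-40,000 cells/well and preincubated 24 h. Drug given from DMSO stock, then 48 h at 37 °C, 5% CO2. For adherent lines, cells fixed with cold TCA, SRB-stained and read at 515 nm. Percent growth taken against time-zero and untreated control.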

SF-268 [1] = experiment: Antiproliferative activity against human SF-268 cells assessed as cell growth at 0.00000001 M incubated for 48 hrs by SRB assay relative to control; assay type: functional; details: dose 10 nM, read-out: Activity
LOX IMVI = experiment: Antiproliferative activity against human LOX IMVI cells assessed as cell growth at 0.00000001 M incubated for 48 hrs by SRB assay relative to control; assay type: functional; details: dose 10 nM, read-out: Activity
HL-60 = experiment: Antiproliferative activity against human HL-60 cells assessed as cell growth at 0.000001 M incubated for 48 hrs by SRB assay relative to control; assay type: functional; details: read-out: Activity; method in brief: as §1
786-0 = experiment: Antiproliferative activity against human 786-0 cells assessed as cell growth at 0.0001 M incubated for 48 hrs by SRB assay relative to control; assay type: functional; details: read-out: Activity
Method in brief: (§2)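 NCI-60 five-dose screen over 10^-4–10^-8 M (10-fold dilutions). Cells grown in RPMI 1640 with 5% FBS and 2 mM L-glutamine, seeded at 5,000–40,000 cells/well and preincubated 24 h. Drug from DMSO stock, 48 h at 37 °C, 5% CO2. Adherent cells TCA-fixed and stained with 0.4% SRB; A515 read. Percent growth = (Ti−Tz)/(C−Tz)×100, or (Ti−Tz)/Tz×100 when Ti<Tz.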

MDA-MB-468 = experiment: Antiproliferative activity against human MDA-MB-468 cells assessed as cell growth at 0.000001 M incubated for 48 hrs by SRB assay relative to control; assay type: functional; details: read-out: Activity
SN12C = experiment: Antiproliferative activity against human SN12C cells assessed as cell growth inhibition by measuring lethal concentration incubated for 48 hrs by sulforhodamine B assay; assay type: functional; details: read-out: LC50 (the source's name)
HEK293 = experiment: Cytotoxicity against human HEK293 cells assessed as reduction in cell viability at 0.000001 M incubated for 48 hrs by MTT colorimetric assay relative to control; assay type: toxicity, cell-based; details: hek293, 48 h, 1 µM
SR = experiment: Antiproliferative activity against human SR cells assessed as cell growth at 0.00000001 M incubated for 48 hrs by SRB assay relative to control; assay type: functional; details: dose 10 nM, read-out: Activity
TK-10 = experiment: Antiproliferative activity against human TK-10 cells assessed as cell growth at 0.00000001 M incubated for 48 hrs by SRB assay relative to control; assay type: functional; details: dose 10 nM, read-out: Activity
OVCAR-8 = experiment: Antiproliferative activity against human OVCAR-8 cells assessed as cell growth at 0.00000001 M incubated for 48 hrs by SRB assay relative to control; assay type: functional; details: dose 10 nM, read-out: Activity
SF-268 [2] = experiment: Antiproliferative activity against human SF-268 cells assessed as cell growth inhibition by measuring lethal concentration incubated for 48 hrs by sulforhodamine B assay; assay type: functional; details: read-out: LC50 (the source's name)
MDA-MB-231 = experiment: Antiproliferative activity against human MDA-MB-231 cells assessed as cell growth at 0.0000001 M incubated for 48 hrs by SRB assay relative to control; assay type: functional; details: dose 100 nM, read-out: Activity
KM12 [3] = experiment: Antiproliferative activity against human KM12 cells assessed as cell growth at 0.0001 M incubated for 48 hrs by SRB assay relative to control; assay type: functional; details: read-out: Activity
OVCAR-3 [4] = experiment: Antiproliferative activity against human OVCAR-3 cells assessed as cell growth at 0.00001 M incubated for 48 hrs by SRB assay relative to control; assay type: functional; details: read-out: Activity
EKVX = experiment: Antiproliferative activity against human EKVX cells assessed as cell growth at 0.0000001 M incubated for 48 hrs by SRB assay relative to control; assay type: functional; details: dose 100 nM, read-out: Activity; method in brief: as §1
OVCAR-3 [5] = experiment: Antiproliferative activity against human OVCAR-3 cells assessed as cell growth at 0.00000001 M incubated for 48 hrs by SRB assay relative to control; assay type: functional; details: dose 10 nM, read-out: Activity
Malme-3M = experiment: Antiproliferative activity against human Malme-3M cells assessed as cell growth at 0.00000001 M incubated for 48 hrs by SRB assay relative to control; assay type: functional; details: dose 10 nM, read-out: Activity
DU-145 [6] = experiment: Antiproliferative activity against human DU-145 cells assessed as cell growth at 0.00001 M incubated for 48 hrs by SRB assay relative to control; assay type: functional; details: read-out: Activity; method in brief: as §1
UO-31 = experiment: Growth inhibition against human UO-31 cells incubated for 48 hrs by sulforhodamine B assay; assay type: functional
SF-295 = experiment: Antiproliferative activity against human SF-295 cells assessed as cell growth at 0.00001 M incubated for 48 hrs by SRB assay relative to control; assay type: functional; details: read-out: Activity
NCI-H322M = experiment: Antiproliferative activity against human NCI-H322M cells assessed as cell growth at 0.000001 M incubated for 48 hrs by SRB assay relative to control; assay type: functional; details: read-out: Activity
NCI/ADR-RES = experiment: Growth inhibition against human NCI/ADR-RES cells incubated for 48 hrs by sulforhodamine B assay; assay type: functional
KM12 [7] = experiment: Antiproliferative activity against human KM12 cells assessed as cell growth at 0.0000001 M incubated for 48 hrs by SRB assay relative to control; assay type: functional; details: dose 100 nM, read-out: Activity
COLO 205 = experiment: Antiproliferative activity against human COLO 205 cells assessed as cell growth at 0.0001 M incubated for 48 hrs by SRB assay relative to control; assay type: functional; details: read-out: Activity; method in brief: as §2
HT-29 = experiment: Antiproliferative activity against human HT-29 cells assessed as cell growth at 0.0000001 M incubated for 48 hrs by SRB assay relative to control; assay type: functional; details: dose 100 nM, read-out: Activity; method in brief: as §1
NCI-H522 = experiment: Antiproliferative activity against human NCI-H522 cells assessed as cell growth at 0.00001 M incubated for 48 hrs by SRB assay relative to control; assay type: functional; details: read-out: Activity
CAKI-1 = experiment: Antiproliferative activity against human CAKI-1 cells assessed as cell growth inhibition by measuring lethal concentration incubated for 48 hrs by sulforhodamine B assay; assay type: functional; details: read-out: LC50 (the source's name)
UACC-257 = experiment: Growth inhibition against human UACC-257 cells incubated for 48 hrs by sulforhodamine B assay; assay type: functional
DU-145 [8] = experiment: Antiproliferative activity against human DU-145 cells assessed as cell growth at 0.0000001 M incubated for 48 hrs by SRB assay relative to control; assay type: functional; details: dose 100 nM, read-out: Activity; method in brief: as §2
SW-620 = experiment: Growth inhibition against human SW620 cells incubated for 48 hrs by sulforhodamine B assay; assay type: functional
Albumin = Albumin (Bos taurus, UniProt P02769); experiment: Binding affinity to bovine serum albumin assessed as binding constant by Stern-Volmer equation based fluorescence spectroscopic method; details: cattle
Chain of Albumin (P02769 whole entry): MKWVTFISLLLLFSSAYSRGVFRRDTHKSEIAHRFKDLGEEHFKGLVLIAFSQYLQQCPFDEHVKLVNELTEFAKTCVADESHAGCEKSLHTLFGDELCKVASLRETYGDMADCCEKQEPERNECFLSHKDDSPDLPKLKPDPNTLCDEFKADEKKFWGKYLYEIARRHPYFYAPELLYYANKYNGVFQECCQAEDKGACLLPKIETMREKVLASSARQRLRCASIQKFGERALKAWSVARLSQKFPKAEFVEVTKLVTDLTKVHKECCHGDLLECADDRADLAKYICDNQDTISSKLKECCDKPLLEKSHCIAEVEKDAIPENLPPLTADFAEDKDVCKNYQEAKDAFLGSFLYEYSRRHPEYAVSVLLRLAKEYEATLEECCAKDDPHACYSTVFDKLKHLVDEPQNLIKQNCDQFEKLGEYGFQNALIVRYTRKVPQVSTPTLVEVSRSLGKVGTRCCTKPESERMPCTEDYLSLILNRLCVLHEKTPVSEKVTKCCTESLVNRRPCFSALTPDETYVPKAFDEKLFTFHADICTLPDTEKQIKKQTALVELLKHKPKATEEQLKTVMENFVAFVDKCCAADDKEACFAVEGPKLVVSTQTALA

| Compound | growth at 1 µM (SK-MEL-28) | TGI (SK-MEL-5) | growth at 1 µM (HCC 2998) | growth at 0.01 µM (SF-268 [1]) | growth at 0.01 µM (LOX IMVI) | growth at 1 µM (HL-60) | growth at 100 µM (786-0) | growth at 1 µM (MDA-MB-468) | CC50 (SN12C) | Activity (HEK293) | growth at 0.01 µM (SR) | growth at 0.01 µM (TK-10) | growth at 0.01 µM (OVCAR-8) | CC50 (SF-268 [2]) | growth at 0.1 µM (MDA-MB-231) | growth at 100 µM (KM12 [3]) | growth at 10 µM (OVCAR-3 [4]) | growth at 0.1 µM (EKVX) | growth at 0.01 µM (OVCAR-3 [5]) | growth at 0.01 µM (Malme-3M) | further results |
| --- | --- | --- | --- | --- | --- | --- | --- | --- | --- | --- | --- | --- | --- | --- | --- | --- | --- | --- | --- | --- | --- |
| c1ccc(Cn2cnc3ccc(-c4nc(-c5ccc6c(c5)ncn6C5CCCCC5)cn5ccnc45)cc32)cc1 | 87% | 2.96 µM | 105% | 96% | 98% | 113% | 4% | 89% | > 100 µM | 14.11% | 98% | 84% | 106% | > 100 µM | 98% | -7% | -29% | 91% | 101% | 92% | growth at 10 µM (DU-145 [6]): 4%; GI50 (UO-31): 1.72 µM; growth at 10 µM (SF-295): -82%; growth at 1 µM (NCI-H322M): 89%; GI50 (NCI/ADR-RES): 1.98 µM; growth at 0.1 µM (KM12 [7]): 98%; growth at 100 µM (COLO 205): -39%; growth at 0.1 µM (HT-29): 97%; growth at 10 µM (NCI-H522): -37%; CC50 (CAKI-1): > 100 µM; GI50 (UACC-257): 2.24 µM; growth at 0.1 µM (DU-145 [8]): 98%; GI50 (SW-620): 3.4 µM; Kb (Albumin): 1.08 10^5/M |
| COc1ccc(-c2cn3ccnc3c(-c3ccc4ncn(C5CCCCC5)c4c3)n2)cc1 | 58% | 3.2 µM | 86% | 96% | 95% | 52% | 2% | 47% | > 100 µM | 15.07% | 102% | 88% | 105% | > 100 µM | 101% | 10% | 10% | 89% | 100% | 100% | growth at 10 µM (DU-145 [6]): 14%; GI50 (UO-31): 1.35 µM; growth at 10 µM (SF-295): -29%; growth at 1 µM (NCI-H322M): 87%; GI50 (NCI/ADR-RES): 0.618 µM; growth at 0.1 µM (KM12 [7]): 99%; growth at 100 µM (COLO 205): -5%; growth at 0.1 µM (HT-29): 92%; growth at 10 µM (NCI-H522): -7%; CC50 (CAKI-1): > 100 µM; GI50 (UACC-257): > 100 µM; growth at 0.1 µM (DU-145 [8]): 102%; GI50 (SW-620): 0.734 µM; Kb (Albumin): 4.68 10^5/M |
